Data: ChEMBL document CHEMBL1150198, “DNA as an affinity probe useful in the detection and isolation of biologically active natural products” (J Nat Prod, 1991)
Starred links: 1 amine or outer side, 2 acyl side, 3 side chain; linkers in the order of their positions; H or OH if unused. Positions of bridges follow the written chain, without caps; N, C: chain ends. Non-standard residues stand in square brackets, D forms with d. Residues, ends and D or L forms follow the SMILES beside them. Chains are numbered I, II in the order given. Actinocin(9to1) = Cc1c2oc3c(C)ccc(C(=O)[*:1])c3nc-2c(C(=O)[*:2])c(N)c1=O; NMeV = CN[C@H](C(=O)O)C(C)C; Sar = CNCC(=O)O

What was measured:
Calf thymus DNA = experiment: Binding affinity to calf thymus DNA assessed as reduction in DNA peak by pre-incubation method; assay type: nucleic-acid assay; parameters: concentration or dose not given beside the values; conditions: Bos taurus
In short: (§1)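 Nucleic acid at 0.1 mg/ml in water; test substance at 1.0 mg/ml in water or MeOH, mixed 1:1 (v/v) and held at ambient temperature for 5–30 min. 40 or 80 µl injected onto a C18 reversed-phase column equilibrated in H2O-MeOH (80:20), 1 ml/min, with 254 nm detection. The free nucleic-acid peak (~1.2 min) was compared with nucleic acid injected alone.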

Nucleic Acid = experiment: Binding affinity to yeast tRNA assessed as reduction in tRNA peak by pre-incubation method; assay type: nucleic-acid assay; parameters: concentration or dose not given beside the values; conditions: Saccharomyces cerevisiae; in short: as §1

Row | Compound | Activity (Calf thymus DNA) [%] | Activity (Nucleic Acid) [%]
1 | COc1cccc2c1C(=O)c1c(O)c3c(c(O)c1C2=O)C[C@@](O)(C(C)=O)C[C@@H]3O[C@H]1C[C@H](N)[C@H](O)[C@H](C)O1 | 100 | –
2 | Cc1c2ccncc2c(C)c2c1[nH]c1ccccc12 | > 70 | 30
3 | COc1cc2c(c3c1c(=O)c1ccccc1n3C)C=CC(C)(C)O2 | < 30 | –
4 | CC(C)=CC(=O)O[C@@H]1C(C)=C2C(=O)C=C(C)[C@]2(O)[C@H]2OC(=O)C[C@@H]2[C@H]1O | 30 | –
5 | C=C1C(=O)O[C@H]2[C@H]1[C@@H](O)[C@H](OC(=O)C=C(C)C)C(C)=C1C[C@H]3O[C@@]3(C)[C@@H]12 | 30 | –
6 | COc1cccc2c1C(=O)c1c(O)c3c(c(O)c1C2=O)C[C@@](O)(C(=O)CO)C[C@@H]3O[C@H]1C[C@H](N)[C@H](O)[C@H](C)O1 | 100 | 100
7 | COC(=O)CC1(O)C=CC(=O)C=C1 | 30 | < 30
8 | Cc1c2oc3c(C)ccc(C(=O)N[C@@H]4C(=O)N[C@H](C(C)C)C(=O)N5CCC[C@H]5C(=O)N(C)CC(=O)N(C)[C@@H](C(C)C)C(=O)O[C@@H]4C)c3nc-2c(C(=O)N[C@@H]2C(=O)N[C@H](C(C)C)C(=O)N3CCC[C@H]3C(=O)N(C)CC(=O)N(C)[C@@H](C(C)C)C(=O)O[C@@H]2C)c(N)c1=O (I: T[dV]P[Sar][NMeV] / II: T[dV]P[Sar][NMeV]; ester I:1-I:C, II:1-II:C; linker I:N-II:N via Actinocin(9to1)) | 30 | < 30
9 | COc1cc2c(ccc3c4cc(OC)c(OC)cc4c[n+](C)c23)cc1O | 100 | 100
10 | Nc1c2ccccc2nc2ccccc12 | > 70 | 100
11 | BLEOMYCIN | < 30 | > 70
12 | COc1ccc2c(c1)c1ccnc3ccc(=O)n2c31 | 30 | –
13 | CC[n+]1c(-c2ccccc2)c2cc(N)ccc2c2ccc(N)cc21 | 100 | 100
14 | COc1cc2c(c(OC)c1OC)-c1ccc(OC)c(=O)cc1[C@@H](NC(C)=O)CC2 | < 30 | < 30
15 | C=C1C(=O)O[C@@H]2C3O[C@]3(C)CC/C=C(\C)CC[C@@H]12 (stereo partly specified) | 30 | < 30
16 | CC[C@]1(O)C[C@H]2CN(CCc3c([nH]c4ccccc34)[C@@](C(=O)OC)(c3cc4c(cc3OC)N(C=O)[C@H]3[C@@](O)(C(=O)OC)[C@H](OC(C)=O)[C@]5(CC)C=CCN6CC[C@]43[C@@H]65)C2)C1 | > 70 | 100
17 | C=C1C(=O)O[C@H]2[C@H]1[C@@H](O)[C@H](O)C(C)=C1C[C@H]3O[C@@]3(C)[C@@H]12 | 30 | < 30
18 | CC[C@]1(O)C[C@@H]2CN(CCc3c([nH]c4ccccc34)[C@@](C(=O)OC)(c3cc4c(cc3OC)N(C)[C@H]3[C@@](O)(C(=O)OC)[C@H](OC(C)=O)[C@]5(CC)C=CCN6CC[C@]43[C@@H]65)C2)C1 | > 70 | 100
